The results in this text go back to ChEMBL document CHEMBL5226322, “Harnessing the Role of HDAC6 in Idiopathic Pulmonary Fibrosis: Design, Synthesis, Structural Analysis, and Biological Evaluation of Potent Inhibitors” (J Med Chem, 2021).

The nature of data set [1]: Metabolic stability in human liver microsome assessed as half life at 5 uM in presence of NADPH incubated up to 60 mins by HPLC analysis. It counts as ADME. The note with it: microsomes, 1 h.
The test system of data set [2] is Heart. Briefly: Cardiotoxicity in Langendorff-perfused Sprague-Dawley rat heart assessed as effect on PQ interval time at 10 uM by ECG analysis (reference value: 43.6 +/-2.5 milliseconds). It counts as toxicity, tissue-based.
Data set [3] can be described thus: Toxicity in zebra fish embryo at 50 uM […]. Also on record: species or system Danio rerio. Conditions: zebrafish. An outline of the steps: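 Wildtype Tübingen zebrafish larvae reared at 28.5 °C (14 h light/10 h dark) in embryo medium with methylene blue. From 3 days old, exposed for 2 days to 1, 10, 25, 50 or 100 µM in embryo medium, or 0.1% DMSO vehicle. 4 larvae per well in 400 µL, 8 larvae per group. Larvae scored for swim bladder inflation and cardiac edema.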

Data set [4] relates to Heart. As to the kind of experiment: Cardiotoxicity in Langendorff-perfused Sprague-Dawley rat heart assessed as effect on QRS interval time at 10 uM by ECG analysis (reference value: 15.2 +/-0.2 milliseconds). It counts as toxicity, tissue-based.
Data set [5] deals with NIH3T3. Briefly: Cytotoxicity in mouse NIH3T3 cells assessed as reduction in cell viability at 25 uM incubated for 24 hrs by neutral red uptake method based UV/visible spectrophotometer analysis. It counts as toxicity. The note with it: nih3t3, 24 h. A digest of the protocol:
(§1)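 NIH3T3 mouse fibroblasts grown in DMEM with 10% FCS, L-glutamine/pen-strep and non-essential amino acids (37 °C, 5% CO2). Exposed 24 h to compound diluted from a DMSO stock into medium. Viability measured by Neutral Red uptake: 3 h in NR medium, then acetic acid/ethanol desorb, absorbance at 540 nm. Student's t-test, p<0.05.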

Data set [6] relates to Heart. Briefly: Cardiotoxicity in Langendorff-perfused Sprague-Dawley rat heart assessed as effect on PQ interval time at 0.1 uM by ECG analysis (reference value: 43.6 +/-2.5 milliseconds). It counts as toxicity, tissue-based.
The species named for the next data set is Homo sapiens. Briefly: Antifibrotic activity in TGF-beta1-induced human Lung parenchyma assessed as inhibition of HDAC6 mRNA expression at 4.1 uM incubated upto 7 days by qRT-PCR analysis. It counts as functional. Conditions: time <= 7.0 day. A digest of the protocol:
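Human lung parenchyma pieces (2 mm³) cultured in DMEM with TGF-β1 (10 ng/mL) plus compound at 0.41 or 4.1 μM or vehicle (0.1% DMSO). Tissue collected on day 7, homogenized, total RNA purified, then qRT-PCR for HDAC6, collagen I, collagen III, αSMA and fibronectin. Relative expression by the 2^-Ct method; n=3, paired t test.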
For orientation: In qPCR the cycle at which signal appears reflects the starting amount.

The test system of data set [7] is Heart. Briefly: Cardiotoxicity in Langendorff-perfused Sprague-Dawley rat heart assessed as effect on HR at 10 uM by ECG analysis (reference value: 235.7 +/-8.3 bpm). It counts as toxicity, tissue-based.
Data set [8] relates to Heart. As to the kind of experiment: Cardiotoxicity in Langendorff-perfused Sprague-Dawley rat heart assessed as effect on QT interval time at 0.01 uM by ECG analysis (reference value: 76.2 +/-2.9 milliseconds). It counts as toxicity, tissue-based.
Data set [9] can be described thus: Toxicity in zebra fish embryo assessed as visual capacity changes at 1 to 100 uM […] by optokinetic reflex assay. Further details: species or system Danio rerio. The note with it: zebrafish, dose 1-100 µM. A digest of the protocol: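 Wildtype Tübingen larvae at 28.5 °C were exposed from 3 days old for 2 days to 1–100 µM (1, 10, 25, 50, 100) in embryo medium, against 0.1% DMSO vehicle. 8 larvae per group. Visual function was then tested by optokinetic reflex at 2 days post-treatment, on 5-day-old larvae.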

Data set [10] can be described thus: Cytotoxicity in mouse NIH3T3 cells assessed as reduction in cell viability by measuring toxic concentration incubated for 24 hrs by neutral red uptake method based UV/visible spectrophotometer analysis. Conditions: read-out: TC50. It counts as toxicity. An outline of the steps:
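NIH3T3 mouse fibroblasts grown in DMEM with 10% FCS, L-glutamine/penicillin/streptomycin and non-essential amino acids, 37 °C, 5% CO2. DMSO stocks diluted in complete medium, applied to monolayers for 24 h at several concentrations. Viability by Neutral Red uptake: 3 h dye loading, desorb in acetic acid/ethanol, absorbance at 540 nm. Student's t-test, p < 0.05.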

Data set [11] in a line: Mutagenecity in Salmonella typhimurium TA98 in presence of S9 fraction at 1 to 75 uM incubated for 90 mins by Ames test. Conditions: salmonella enterica subsp. enterica serovar typhimurium, s9, 1.5 h, dose 1-75 µM. It counts as toxicity, subcellular. In general terms: The Ames test uses bacterial strains that need an amino acid and regain growth without it when mutated back.

Data set [12] has as its system Heart. Briefly: Cardiotoxicity in Langendorff-perfused Sprague-Dawley rat heart assessed as effect on QT interval time at 10 uM by ECG analysis (reference value: 76.2 +/-2.9 milliseconds). It counts as toxicity, tissue-based.
Data set [13] relates to NIH3T3. As to the kind of experiment: Cytotoxicity in mouse NIH3T3 cells assessed as reduction in cell viability at 15 uM incubated for 24 hrs by neutral red uptake method based UV/visible spectrophotometer analysis. It counts as toxicity. Conditions: nih3t3, 24 h. A digest of the protocol:
as §1

Data set [14] concerns Heart. As to the kind of experiment: Cardiotoxicity in Langendorff-perfused Sprague-Dawley rat heart assessed as effect on HR at 1 uM by ECG analysis (reference value: 235.7 +/-8.3 bpm). It counts as toxicity, tissue-based.

The source made the active and inactive calls. No cut-off for these calls is given here.

For the compound `CN1CCC2(CC1)c1ccccc1N(Cc1ccc(C(=O)NO)cc1)C2c1ccccc1F` (racemic), the t1/2 in [1] is recorded as 51.68 min.
As for `CC1(C)c2ccccc2N(Cc2ccc(C(=O)NO)cc2)C1c1cccnc1` (racemic), the Time in the data set on Heart [2] was found to be 50.4 ms; with Heart [4] it was 18 ms; in the data set with Heart [6] it was 44.6 ms; with Heart [8] it was 78.1 ms; in the data set on Heart [12], 78.3 ms. The Activity entry in data set [3] is recorded as “Non-Toxic”; in the data set on NIH3T3 [5] it was 87%; in the data set on Heart [7] it was 207.9 bpm; in data set [9] it was “Non-Toxic”; in data set [11], “Non-Toxic”; with NIH3T3 [13] it was 94%. Moreover, the Activity in the data set with Heart [14] is on record as 235.4 bpm. Also, the outcome in the data set listed under Homo sapiens was Active. In data set [10], the CC50 at 24 h was 75 µM.
